Experimental data taken from ChEMBL document CHEMBL5257161, “Mycobacterium tuberculosis CitA activity is modulated by cysteine oxidation and pyruvate binding” (RSC Med Chem, 2023).

Biological target: T1, Putative citrate synthase 2 (Mycobacterium tuberculosis, UniProt P9WPD3)
T1 sequence (P9WPD3 whole entry): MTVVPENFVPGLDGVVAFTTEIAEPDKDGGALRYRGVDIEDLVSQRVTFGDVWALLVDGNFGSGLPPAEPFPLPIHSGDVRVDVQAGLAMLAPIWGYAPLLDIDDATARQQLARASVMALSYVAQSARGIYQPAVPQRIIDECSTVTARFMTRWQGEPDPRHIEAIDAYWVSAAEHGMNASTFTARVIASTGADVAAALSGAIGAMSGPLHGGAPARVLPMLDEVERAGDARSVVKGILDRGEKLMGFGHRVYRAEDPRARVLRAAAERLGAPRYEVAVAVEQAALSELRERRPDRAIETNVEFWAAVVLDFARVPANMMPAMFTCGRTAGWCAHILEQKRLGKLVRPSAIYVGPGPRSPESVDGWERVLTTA
Assay: Inhibition of Mycobacterium tuberculosis CitA expressed in Escherichia coli cell by UV spectrophotometric based analysis
In short: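 Michael acceptor compounds were added directly to the DTNB/OAA/AcCoA reaction with 10 nM CitA in 50 mM Tris pH 8.0 at 25 °C, read at 412 nm. The screen used 20 μM compound. Dose–response data were fitted to the Hill equation for apparent IC50. A control measured how fast the compounds react with reaction components.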

| Structure (SMILES) | IC50 |
| --- | --- |
| C=C1C(=O)OC2(C(=O)Nc3ccccc32)C1c1ccccc1 (configuration not stated) | 10.9 µM |
| C=C1CC2(OC1=O)C(=O)Nc1ccc(I)cc12 (configuration not stated) | 6.6 µM |
